Screening results from PubChem.
Rows were chosen to be rich in hits. Some 2.6% of all compounds tested hit in one or more screens of this group.
CHO parental Ca = counter-screen for OX1R antagonists: effect in parental CHO cells; inhibition, % at 5.6 µM; parental CHO-K1, ATP-induced calcium, Fluo-8 fluorescence; 330,000 tested, 0.63% active; AID 463079;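 active = inhibition above that plate's mean sample inhibition plus 3 SD, cut at about 26% in these data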;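 also: 0% = ATP-challenged DMSO wells and 100% = DMSO wells without ATP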
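test system = CHO parental line | reagent = ATP stimulus | measured by = intracellular calcium via Fluo-8 no-wash fluorescent dye | control set = ATP and no-ATP DMSO wells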
OXTR potentiator = human OXTR potentiation. 320,000 tested, 0.061% active. activation, % at 3 µM. CHO-OTR cells, Fluo-8 calcium fluorescence, potentiator mode; 0% = oxytocin EC15, 100% = EC100;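 active = activation above that plate's cutoff, the mean activation of tested compounds plus 3 SD, cut at about 6.6% in these data, passing the limit was not always enough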;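 also: 100% uses oxytocin at 75 nM as the full agonist control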
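test system = CHO-OTR cells, human receptor | compound = single-point 3.0 µM | schedule = 6 min compound pre-incubation at room temperature, 100 s kinetic read | signal = Fluo-8 no-wash calcium dye fluorescence, excitation 470-495 nm, emission 515-575 nm | repeats = single well per compound, singlicate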
OXTR ag = agonists of human oxytocin receptor | P30559 | CHO-OTR cells, Fluo-8 calcium fluorescence; normalized: DMSO 0%, oxytocin 100% | activation, % at 3 µM | 320,000 tested, 0.32% active;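 active = activation above the mean of all tested compounds plus 3 SD, cutoff set per screening run, cut at about 20% in these data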;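 also: peak over basal fluorescence ratio from a 100 s FLIPR kinetic read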
OX1R antag-1 = blocks the human orexin 1 receptor; O43613; OX1R-expressing cells, FRET antagonist read-out; inhibition, % at 6.6 µM; 330,000 tested, 1.8% active; in the data active = inhibition mostly above about 38%, no sharp cut-off; inactive = mostly below about 40%;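 also: 0% = agonist challenge alone and 100% = reference antagonist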
Target sequence (O43613 whole entry, looked up): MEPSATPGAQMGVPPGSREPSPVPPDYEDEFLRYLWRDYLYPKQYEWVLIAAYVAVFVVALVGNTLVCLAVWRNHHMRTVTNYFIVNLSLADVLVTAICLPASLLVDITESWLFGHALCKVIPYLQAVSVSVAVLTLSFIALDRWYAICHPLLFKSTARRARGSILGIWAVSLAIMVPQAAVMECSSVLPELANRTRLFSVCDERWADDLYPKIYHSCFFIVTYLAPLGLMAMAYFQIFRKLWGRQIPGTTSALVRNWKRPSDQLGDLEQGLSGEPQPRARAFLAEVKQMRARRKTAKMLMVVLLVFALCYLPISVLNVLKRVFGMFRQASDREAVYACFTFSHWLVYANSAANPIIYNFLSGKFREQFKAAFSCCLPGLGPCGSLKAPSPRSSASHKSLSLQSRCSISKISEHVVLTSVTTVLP
V1R ag counter = counter-screen for oxytocin receptor agonists: human V1a receptor agonists | AID 2797 | activation, % at 3 µM | CHO-V1R cells, Fluo-8 calcium fluorescence, agonist mode; 0% DMSO, 100% 3 nM vasopressin | 320,000 tested, 0.25% active;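 active = activation above the mean activation of all tested compounds plus 3 SD, per screening run, cut at about 20% in these data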;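 also: signal is peak over basal fluorescence ratio across a 100 second FLIPR read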
OX1R antag-2 = human HCRTR1 antagonism; inhibition, % at 5 µM; CHO/OX1R cells, Fluo-8 calcium fluorescence, orexin A; O43613; 330,000 tested, 0.43% active; AID 434989;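 active = inhibition above its plate's threshold, mean inhibition of all tested compounds on the plate plus 3 SD, cut at about 37% in these data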;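 also: 0% = orexin A challenge wells and 100% = SB-334867-A antagonist wells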
OX1R HTRF conf = confirmation of human orexin 1 receptor antagonists, HTRF format. shares compounds with OX1R antag-1. OX1R-expressing cells, HTRF antagonist assay. inhibition, % at 6.6 µM. 1,800 tested, 49% active. AID 492964; in the data active = inhibition above about 55%;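 also: CHO cells expressing OX1R stimulated with orexin A at about EC80; 0% = agonist challenge alone and 100% = reference antagonist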
CHO-K1 HTRF = signal in parental CHO-K1 cells, OX1R antagonist counter-screen; shares compounds with OX1R antag-1; HTRF counterscreen; inhibition, % at 6.6 µM; 1,800 tested, 48% active; in the data active = inhibition above about 17%;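 also: 0% = agonist challenge with vehicle and 100% = vehicle alone without agonist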
* hit, by the source's call; nt = no result shown; + = active, no number.

SMILES | CHO parental Ca | OXTR potentiator | OXTR ag | OX1R antag-1 | V1R ag counter | OX1R antag-2 | OX1R HTRF conf | CHO-K1 HTRF
Cc1ccc(S(=O)(=O)N[C@H](C(=O)NC2CCC(C)CC2)C(C)C)cc1 (stereo not given in full) | -19.1 | 0.6 | -1.7 | 6.0 | -0.3 | -37.5 | nt | nt
Nc1c(C(=O)NCc2ccc3c(c2)OCO3)nnn1CC(=O)Nc1ccc(Br)cc1 | -2.6 | -3.2 | 1.1 | 6.3 | 1.5 | -5.3 | nt | nt
CCOC(=O)C1Nc2ccc(C(F)(F)F)cc2C2c3ccccc3CC12 (stereo not given) | -4.2 | -6.9 | 0.6 | 12.2 | 0.6 | -13.0 | nt | nt
O=C(Nc1ccccc1)Nc1ccccc1Br | 13.6 | -5.8 | -2.0 | 26.1 | -1.6 | -11.5 | nt | nt
COCCNc1oc(/C=C/c2ccccc2OC)nc1S(=O)(=O)c1ccccc1 | -16.1 | 6.0 | -0.7 | 13.9 | -0.5 | -22.4 | nt | nt
CN(CC(=O)Nc1cccc(S(=O)(=O)N2CCCC2)c1)Cc1ccccc1 | -23.9 | -4.5 | -0.6 | 8.5 | 0.1 | -22.9 | nt | nt
Cc1ccc(OCC(=O)NC2CCS(=O)(=O)C2)c([N+](=O)[O-])n1 (stereo not given) | -0.2 | -1.4 | 1.0 | 34.1 | 0.1 | -0.9 | nt | nt
COC(=O)c1c(C)[nH]c(C(=O)CN(C)CC(=O)Nc2cccc(F)c2)c1C | -10.8 | -5.3 | 1.9 | 5.2 | 3.4 | -33.2 | nt | nt
O=C1C2C3C=CC(CC3)C2C(=O)N1c1ccc(Cl)cc1Cl (stereo not given) | -0.2 | 1.6 | -1.0 | 13.8 | 0.8 | -2.5 | nt | nt
COc1cc(CNC2CCCC2)cc(Cl)c1OCc1ccc(F)cc1 | -9.5 | -11.3 | 13.3 | 9.3 | 11.2 | -5.3 | nt | nt
O=C(COc1ccc2ccccc2c1Br)N1CCCCC1 | 10.0 | -6.1 | -0.8 | 22.6 | -0.8 | -21.2 | nt | nt
C[C@@H](C(=O)Nc1ccc2ccccc2c1)[C@H]1C[C@]1(C)[C@H](NC(=O)c1cccnc1)c1ccccc1 | -31.5 | -16.3 | 1.7 | 79.5* | -0.4 | 25.9 | 72.4* | -3.8
C/[N+]([O-])=C1\Cc2ccccc2C1=O | -12.2 | 0.1 | -0.4 | 104.7* | -1.4 | -15.5 | 52.5 | 62.7*
CC(=O)C1CCCN(C(=O)c2ccc3nc(Cc4cccc(Cl)c4)oc3c2)C1 (stereo not given) | -13.8 | -9.9 | 2.7 | 23.8 | 3.8 | -12.4 | nt | nt
Cc1cc(C)c(O)c(-c2cc(C(=O)NCCc3ccc(S(N)(=O)=O)cc3)[nH]n2)c1 | -2.6 | -6.5 | -0.8 | 98.0* | 0.3 | -18.3 | 18.9 | -1.2
NC(=O)CC(NC(=O)Cc1ccc(Cl)cc1)c1ccc(NCc2ccccc2)c([N+](=O)[O-])c1 (stereo not given) | -18.1 | -6.8 | -0.7 | 16.1 | -0.3 | -18.1 | nt | nt
COc1cc(OC)cc(C(=O)Nc2ccc(-c3nc4ccccc4o3)cc2)c1 | -14.2 | -8.9 | -0.8 | 86.5* | 2.4 | 11.6 | 25.0 | 7.0
NC(=O)C1CCN(C2=C(NS(=O)(=O)c3ccccc3)C(=O)c3ccccc3C2=O)CC1 | -6.3 | -4.0 | 2.9 | 129.5* | 5.4 | -17.8 | 59.4* | 75.6*
COc1ccc(-n2nc([N+](=O)[O-])c(=NC3CCN(Cc4ccccc4)CC3)n2O)cc1 | -20.5 | -1.1 | -0.7 | 78.6* | 0.4 | -37.2 | 61.3* | 55.4*
O=C(CN1C(=O)S/C(=C/c2ccc(N3CCOCC3)cc2)C1=O)N1CCOCC1 | -3.3 | -0.5 | 2.0 | 85.2* | 3.4 | 6.5 | 41.4 | 47.2*
Clc1ccccc1Nc1nc(-c2cccnc2)cs1 | -5.2 | -10.3 | -2.7 | 84.0* | -1.4 | -23.8 | 76.6* | 9.2
CCCCNc1ccc2nsnc2c1[N+](=O)[O-] | 1.2 | -4.3 | -0.5 | 119.7* | 2.1 | -9.6 | 59.4* | 89.5*
Cc1c(/C=C/C(=O)c2cccs2)cnn1C | -15.0 | -9.6 | 0.3 | 102.6* | 0.3 | 10.2 | 62.3* | 15.3
CC(=O)Oc1c(-c2ccc(Br)o2)oc2ccccc2c1=O | -1.4 | -9.9 | -1.1 | 83.2* | 1.0 | 23.9 | 84.3* | 3.1
CCOC(=O)C1Nc2ccccc2C2C(O)C(O)CC12 (stereo not given) | -11.8 | -1.4 | 0.1 | 83.2* | 1.4 | -12.5 | 27.2 | 19.8*
SMILES | CHO parental Ca | OXTR potentiator | OXTR ag | OX1R antag-1 | V1R ag counter | OX1R antag-2 | OX1R HTRF conf | CHO-K1 HTRF
O=C(Nc1ccccc1)c1ccc(S(=O)(=O)Nc2cccc(O)c2)cc1 | 9.2 | -3.4 | 1.1 | 15.9 | 0.8 | 7.8 | nt | nt
CC(CC1C(C#N)=C(N)SC(N)=C1C#N)c1ccccc1 (stereo not given) | 9.1 | -16.8 | 9.5 | 87.7* | 12.9 | 8.2 | 23.5 | 1.6
CCN(CC)C(=O)CSc1nnc(-c2c[nH]c3ccccc23)o1 | -15.1 | -2.8 | 0.6 | 78.2* | 2.0 | -15.9 | 43.5 | 3.0
CC(C)(C)N1C(=O)c2ccc(C(=O)Nc3nccs3)cc2C1=O | -28.2 | -10.8 | -0.6 | 14.1 | 0.2 | -33.7 | nt | nt
C/C(=N/NC(=O)CNC(=O)c1cccnc1)c1ccc([N+](=O)[O-])cc1 | 6.7 | -9.1 | -0.2 | 89.7* | 0.9 | -10.6 | 52.0 | 43.5*
COCCCNC(=O)CN1C(=O)c2cccc3cccc1c23 | 8.4 | -0.1 | 0.7 | 14.8 | 0.5 | 1.6 | nt | nt
Cc1ccc(S(=O)(=O)N2CCN(C(=O)COC(=O)c3cncc(Br)c3)CC2)c(C)c1 | -25.2 | -3.1 | 1.6 | 9.9 | 3.3 | -34.7 | nt | nt
